Bioassay records deposited in PubChem by several laboratories.
Shown are actives, neighbours in structure and some others; about 2% of the full set was active somewhere.
PLC-beta3 inh = human PLC-beta3 inhibitors, primary screen, biochemical, fluorescence; Purified PLC-beta3, fluorogenic substrate; inhibition, % at 12.2 µM; AID 720704, 2013; 1-phosphatidylinositol 4,5-bisphosphate phosphodiesterase beta-3 (Homo sapiens), Q01970; 0.18% of 370,000 active; in the data active = inhibition above about 11%
PLCg1 inh = PLC-gamma1 enzyme inhibitors, primary screen, biochemical, fluorescence, purified enzyme; fluorogenic substrate; 0.84% of 370,000 active; AID 720700, 2013; inhibition, % at 12.2 µM; in the data active = inhibition above about 9.5%
Target sequence (P19174 whole entry, looked up): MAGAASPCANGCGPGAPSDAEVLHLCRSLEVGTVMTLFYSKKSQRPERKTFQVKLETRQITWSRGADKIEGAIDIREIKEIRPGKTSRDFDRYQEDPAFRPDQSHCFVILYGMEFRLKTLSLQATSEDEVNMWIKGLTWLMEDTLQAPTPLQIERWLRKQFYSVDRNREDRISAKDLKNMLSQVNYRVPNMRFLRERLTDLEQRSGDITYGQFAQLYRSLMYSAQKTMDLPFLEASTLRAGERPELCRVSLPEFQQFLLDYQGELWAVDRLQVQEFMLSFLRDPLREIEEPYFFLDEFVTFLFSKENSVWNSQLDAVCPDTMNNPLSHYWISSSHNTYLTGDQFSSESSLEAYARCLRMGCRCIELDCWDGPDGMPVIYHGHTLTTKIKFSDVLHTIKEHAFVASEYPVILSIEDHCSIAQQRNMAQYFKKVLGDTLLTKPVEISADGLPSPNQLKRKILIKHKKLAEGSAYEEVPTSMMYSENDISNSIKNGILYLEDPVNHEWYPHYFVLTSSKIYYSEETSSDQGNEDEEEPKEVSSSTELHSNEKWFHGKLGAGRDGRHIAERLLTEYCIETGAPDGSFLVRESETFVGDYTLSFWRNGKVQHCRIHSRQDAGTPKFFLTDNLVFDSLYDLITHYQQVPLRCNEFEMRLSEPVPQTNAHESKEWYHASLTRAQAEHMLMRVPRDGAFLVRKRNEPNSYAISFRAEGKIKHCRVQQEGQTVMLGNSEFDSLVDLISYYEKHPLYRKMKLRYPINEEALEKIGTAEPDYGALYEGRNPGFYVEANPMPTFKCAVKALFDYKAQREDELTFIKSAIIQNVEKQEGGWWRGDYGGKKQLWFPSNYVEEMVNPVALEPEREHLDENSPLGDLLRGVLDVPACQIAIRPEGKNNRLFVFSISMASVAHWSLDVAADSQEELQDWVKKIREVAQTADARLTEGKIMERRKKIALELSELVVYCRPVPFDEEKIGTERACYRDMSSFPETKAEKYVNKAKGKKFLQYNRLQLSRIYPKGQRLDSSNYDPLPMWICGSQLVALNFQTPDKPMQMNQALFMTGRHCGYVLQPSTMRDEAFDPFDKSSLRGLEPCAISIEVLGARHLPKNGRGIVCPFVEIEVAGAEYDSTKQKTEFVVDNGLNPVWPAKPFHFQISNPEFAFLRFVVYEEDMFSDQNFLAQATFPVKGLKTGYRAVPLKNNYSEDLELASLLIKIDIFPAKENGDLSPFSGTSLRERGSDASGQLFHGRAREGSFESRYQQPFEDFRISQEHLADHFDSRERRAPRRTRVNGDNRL
VIM-2 inhibitor = VIM-2 metallo-beta-lactamase inhibitors, primary screen, biochemical, epi-absorbance readout, Pseudomonas aeruginosa enzyme | purified VIM-2, nitrocefin hydrolysis, epi-absorbance fluorescence | inhibition, % at 5.6 µM | 0.89% of 290,000 active;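 active = inhibition above the mean of all tested compounds plus 3 SD, cutoff set per screening run, cut at about 7.5% in these data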;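 note: red hydrolysis product quenches plate fluorescence so inhibitors raise well fluorescence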
IMP-1 inh = IMP-1 metallo-beta-lactamase inhibitors, primary screen, biochemical, epi-absorbance readout, Pseudomonas aeruginosa enzyme; AID 1556, 2009; inhibition, % at 5.6 µM; 0.45% of 290,000 active; purified IMP-1, nitrocefin hydrolysis, epi-absorbance fluorescence;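 active = inhibition above the mean plus 3 SD of all compounds in the same screening run, cut at about 4.5% in these data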
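System: purified IMP-1; amount: IMP-1 0.2 nM before substrate addition; compound: single dose, 5.6 µM; times: 25 °C, 15 min preincubation, 25 min reaction; signal: Epi-absorbance via hydrolysed-nitrocefin quenching of white-plate fluorescence, 480/530 nm, EDTA stop; benchmarks: DMSO with and without IMP-1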
PvdQ inh = P. aeruginosa PvdQ acylase inhibitors, primary screen, biochemical, fluorescence, plate reader and imaging, single point. 0.063% of 340,000 active. inhibition, % at 10 µM. purified PvdQ acylase. PvdQ acylase [Pseudomonas aeruginosa LESB58]; in the data active = inhibition above about 30%, passing the limit was not always enough
Numbers stand for hits; i = inactive; nt = no result shown.

SMILES | PLC-beta3 inh | PLCg1 inh | VIM-2 inhibitor | IMP-1 inh | PvdQ inh
O=C(NC1CCCCN(Cc2cccc(Cl)c2)C1=O)c1ccc2ccccc2c1 (centres undefined) | i | i | nt | nt | nt
CN1C(=O)c2cccc3c(S(=O)(=O)Nc4ccc(O)c(C(=O)O)c4)ccc1c23 | i | i | 12 | i | i
Cc1cc(-c2n[nH]c(=S)n2-c2ccccc2C)cs1 | i | i | 11 | i | i
C[C@@H]1COc2cccc(N3CCCC3)c2S(=O)(=O)N1 | i | i | nt | nt | nt
COC(=O)c1ccccc1NC(=O)c1sc(N)nc1C | i | i | 10.3 | i | i
C[C@H]1[C@@H](NCC2CCCCC2)CC[C@@]23CCCN2C(=O)CCC[C@@H]13 | i | i | nt | nt | nt
CC(C)C[C@H]1COc2cc(N3CCSCC3)ccc2S(=O)(=O)N1C | i | i | nt | nt | nt
NC(=O)c1ncn([C@@H]2O[C@H](C(=O)N[C@H](Cc3c[nH]c4ccccc34)C(=O)N3CCN(CC(=O)N4CCCC4)CC3)[C@@H](O)[C@H]2O)n1 | i | i | nt | nt | nt
C[n+]1ccc(/C=C/c2c[nH]c3ccc(F)cc23)cc1 | i | i | i | 4.6 | i
FC(F)(F)COc1nc(N2CCOCC2)nc(N(c2ccccc2)c2ccccc2)n1 | i | 13.2 | i | i | i
CCC(C)Nc1nc(C)nc2c1nnn2Cc1ccccc1 (centres undefined) | i | i | nt | nt | nt
CC(C)c1nc(SCC(=O)Nc2ccc(N(C)C)cc2)c2ccccc2n1 | i | i | i | 5.2 | i
COc1ccc(CCNC(=O)c2cc3c(=O)n4ccccc4nc3n(Cc3ccco3)c2=N)cc1OC | i | i | 8.1 | i | i
COC(=O)[C@]12C[C@H](CC(=O)N3CCCC3)C(=O)N(Cc3ccccc3)C1=C[C@H](C1CCCC1)O[C@@H]2C | i | i | nt | nt | nt
On1c(-c2ccccc2)nc2ccccc21 | i | i | i | i | i
CCOC(OCC)c1cn(Cc2ccc3c(c2)C(=O)c2ccccc2C3=O)nn1 | i | i | 9.9 | i | nt
NC(=S)Nc1ccc(Oc2ccc(NC(N)=S)cc2)cc1 | i | i | i | 14.6 | i
Cc1c(NC(=S)N/N=C/c2cccc(O)c2)c(=O)n(-c2ccccc2)n1C | i | i | 10.0 | i | i
CCn1c(SCC(=O)Nc2cc(C(C)(C)C)nn2-c2ccccc2)nnc1-c1cccs1 | i | i | i | i | i
O=C(CCCCCN1C(=O)C2C3C=CC(C3)C2C1=O)Nc1ccc2ncccc2c1 (centres undefined) | i | i | nt | nt | nt
COc1ccccc1-c1nnc2sc(-c3ccc(N(C)C)cc3)nn12 | i | i | i | 15 | i
CN(C)S(=O)(=O)N1C(=O)c2ccccc2C1=O | i | i | i | i | i
Cc1c(Cl)c(-c2n[nH]c(=S)n2CC(C)C)nn1C | i | i | i | i | i
O=C1CN(C(=O)c2ccccc2F)C(c2ccc(F)cc2)c2cc(Br)ccc2N1 (centres undefined) | i | i | i | i | i
CC1CCCN(c2cccc3c2S(=O)(=O)N([C@H](C)c2ccccc2)C[C@@H](COCc2ccccc2)O3)C1 (some centres undefined) | i | i | nt | nt | nt
SMILES | PLC-beta3 inh | PLCg1 inh | VIM-2 inhibitor | IMP-1 inh | PvdQ inh
COc1cccc(-c2nn3c(-c4ccccn4)nnc3s2)c1 | i | i | 8.0 | i | i
O=C(Nc1ccc(F)cc1)c1ccc(NC(=O)C2CCCO2)cc1 (centres undefined) | nt | nt | i | 7.7 | i
Cc1nnc(N/N=C/c2ccc(Br)cc2)n1N | i | i | i | i | i
O=C1CCC2(CCC(c3ccccc3)CC2)N1CC[C@@H](O)c1ccccc1 (some centres undefined) | i | i | nt | nt | nt
COC(=O)[C@]12C[C@H](CC(=O)NCCc3ccccc3OC)C(=O)N(CCC3=CCCCC3)C1=C[C@H](C(C)C)O[C@@H]2C1CC1 | i | i | nt | nt | nt
CN1CCC(=NNc2ccc(S(=O)(=O)N3CCOCC3)cc2[N+](=O)[O-])CC1 | i | i | i | i | i
COc1ccc(N2C(=O)C(Cl)=C(Nc3ccccc3O)C2=O)cc1 | i | i | i | i | i
O=C(CSc1ncccn1)N1CCc2ccccc2C1 | i | i | i | i | i
CCCCCCCCN1C(=O)[C@@H](CC(=O)N2CCSCC2)C[C@@]2(C(=O)OC)C1=C[C@H](C(C)C)O[C@@H]2C1CC1 | i | i | nt | nt | nt
CC(c1c[nH]c2ccccc12)c1cn(C)c2ccccc12 (centres undefined) | i | i | nt | nt | nt
Cc1cccc(C(=O)NCc2ccco2)c1 | i | i | i | i | i
COCC(N)(c1ccccc1)c1nc2ccccc2n1C (centres undefined) | i | i | 9.0 | i | i
O=C(N/N=C/c1ccccc1F)c1cc2c(ccc3ccccc32)o1 | i | i | i | 5.0 | i
Nc1c(Br)c(=O)[nH]c(=O)n1-c1ccccc1 | i | i | i | i | i
O=C1/C(=C/c2cccc([N+](=O)[O-])c2)CCc2ccccc21 | i | i | i | i | i
CCN1/C(=C/C=C/c2oc3ccc(-c4ccccc4)cc3[n+]2CC)Oc2ccc(-c3ccccc3)cc21 | i | i | i | 4.6 | i
CCOC(=O)c1ccc(NS(=O)(=O)c2ccc3[nH]c(=O)[nH]c3c2)cc1 | i | 10 | i | i | i
Cn1c(-c2ccc(Br)o2)nc2cc(Br)ccc21 | i | i | 8.0 | i | i
CC(CCN1CCC(C(O)(c2ccccc2)c2ccccc2)CC1)Oc1ccccc1C#N (centres undefined) | i | i | nt | nt | nt
COc1ccccc1/C=C/C=c1\sc2nc(=O)c(Cc3ccccc3)nn2c1=O | i | i | i | 7.9 | i
Cc1ccc2nc3c(cc(C(=O)NCC4CCCO4)c(=N)n3C3CCCC3)c(=O)n2c1 (centres undefined) | i | i | 7.9 | i | i
Cc1cc(C)cc(N2CC(C)Cn3c2nc2c3c(=O)[nH]c(=O)n2C)c1 (centres undefined) | i | i | 8.6 | i | i
COc1cccc2c1NC(C(=O)O)C1CC=CC21 (centres undefined) | nt | nt | 9.5 | i | i
CCC(C#Cc1ccccc1)N(C)C(N)=NC(=O)/C=C/c1ccccc1 (centres undefined) | i | i | nt | nt | nt
CN(Cc1nccn1C)C(=O)CCc1nnc(CCC2CCCCC2)o1 | i | i | i | i | i
SMILES | PLC-beta3 inh | PLCg1 inh | VIM-2 inhibitor | IMP-1 inh | PvdQ inh
COc1ccc(-c2nn3c(-c4ccccn4)nnc3s2)cc1OC | i | i | 12 | i | i
O=C(CNC(=O)c1ccccc1)NCC(=O)OCC(=O)c1ccc(F)cc1 | i | i | i | i | i
c1ccc(-c2nn3c(-c4ccco4)nnc3s2)nc1 | i | i | 9.7 | i | i
CCOC(=O)C(CC)Sc1nnc2c3cc(C)ccc3n(C)c2n1 (centres undefined) | i | i | 9.4 | i | i
COc1ccccc1C1C(C(N)=O)=C(C)Nc2ncnn21 (centres undefined) | i | i | i | 6.8 | i
COC(=O)C1CN(Cc2ccccc2)CCS(=O)(=O)N1Cc1cn(Cc2ccccc2)nn1 (centres undefined) | i | i | nt | nt | nt
